FLuc inh counter: firefly luciferase enzyme inhibitors, primary screen, artefact control for luciferase-based inhibitor screens, biochemical, luminescence, ATPLite | hit rate 1.5% among 200,000 | inhibition, % at 10 µM | Luciferin 4-monooxygenase (Photinus pyralis), P08659 | 10 min;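 active = inhibition above about 50% when tested at 10 µM, limit read from the data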
Target sequence (P08659 whole entry, looked up): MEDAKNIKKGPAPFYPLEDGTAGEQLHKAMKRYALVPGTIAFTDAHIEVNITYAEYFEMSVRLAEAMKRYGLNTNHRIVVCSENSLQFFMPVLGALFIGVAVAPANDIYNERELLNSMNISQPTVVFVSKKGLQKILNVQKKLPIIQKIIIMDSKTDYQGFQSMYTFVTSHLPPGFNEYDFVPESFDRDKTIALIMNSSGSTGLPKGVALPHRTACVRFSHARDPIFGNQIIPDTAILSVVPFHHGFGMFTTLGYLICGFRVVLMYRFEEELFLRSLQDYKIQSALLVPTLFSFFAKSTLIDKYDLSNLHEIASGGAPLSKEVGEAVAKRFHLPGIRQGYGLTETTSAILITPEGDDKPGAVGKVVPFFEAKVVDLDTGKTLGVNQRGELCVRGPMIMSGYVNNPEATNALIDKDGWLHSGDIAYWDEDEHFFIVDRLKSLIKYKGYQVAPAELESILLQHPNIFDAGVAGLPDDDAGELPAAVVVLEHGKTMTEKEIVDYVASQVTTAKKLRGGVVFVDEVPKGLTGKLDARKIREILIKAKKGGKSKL
C8 TRAIL sens: viability loss with TRAIL in NB7+C8 cells, primary screen, TRAIL sensitizer project, cell-based, ATPlite luminescence | hit rate 1% among 360,000 | inhibition (viability loss, TRAIL sensitization), % at 10 µM;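 active = compounds causing at least 50% loss of cell viability in the single-dose screen, relative to plate controls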
FLuc stim CS: FLuc activators, initial screening, artefact control for FLuc-dependent activation tests, biochemical, ATPlite luminescence; activation factor at 10 µM; 200,000 tested, under 10 active; ATPlite luciferase biochemical, 10 min; 0 = ATP-free wells, 1 = DMSO control; Luciferin 4-monooxygenase (Photinus pyralis), P08659;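 active = luciferase activation factor, scaled between plate controls, of at least 2 with compound at 10 µM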
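Assay system: Luciferase/luciferin detection reagent, cell-free biochemical luciferase assay / Also added: ATP substrate / Schedule: 10 min at ambient temperature / Measured by: luminescence measurement of luciferase light output / Benchmarks: low control with PBS replacing ATP, high control enzyme plus ATP without compound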
PPC-1+TRAIL kill: compounds killing PPC-1 cancer cells with TRAIL present, primary screen, TRAIL potentiator project, ATPLite luminescence, uHTS. PPC-1 cells + TRAIL, ATPLite viability luminescence. cell killing (% activity), % at 4 µM or 5 µM. hit rate 0.41% among 220,000;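 active = cell killing above 50% in the first pass at 4 µM, then a duplicate retest at 5 µM averaging 50% or more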
PPC1 cytotox: cytotoxicity in PPC-1 cells, confirmation, cytotoxicity control for TRAIL apoptosis potentiator project, cell-based, ATP content luminescence; shares compounds with PPC-1+TRAIL kill; PPC-1 viability, ATPlite luminescence, overnight; cytotoxicity, % at 5 µM; hit rate 50% among 1,200; AID 1447, 2008;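 active = reconfirmed compounds whose average cytotoxicity reaches 50% or more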
Of the large screens only hits and unclear results are named; the others gave an inactive call (follow-up assays come after a bar, where shown). Shown are actives, neighbours in structure and some others; about 1.6% of the full set was active somewhere.

COC(=O)c1[nH]c2ccc(C)cc2c1NC(=O)Oc1ccccc1	none
c1ccc(-c2nn3c(C4CCCCC4)nnc3s2)nc1	none
O[C@@H](c1cc(C(F)(F)F)nc2c(C(F)(F)F)cccc12)[C@H]1CCCCN1	none (no result: FLuc inh counter, FLuc stim CS, PPC-1+TRAIL kill)
O=C(NCCO)c1ccc2c3n(nc2c1)-c1ccccc1CO3	C8 TRAIL sens 70, PPC-1+TRAIL kill 71 (no result: FLuc inh counter, FLuc stim CS) | PPC1 cytotox 70
CCOC(=O)C1CCN(c2c(N3CCCCCC3)c(=O)c2=O)CC1	none
CCS/C(N)=N/N=C/c1cc(C)ccc1O	FLuc inh counter 90, C8 TRAIL sens 72, PPC-1+TRAIL kill 62 | PPC1 cytotox 64
C=CCn1c(SCC(=O)Nc2ccc3c(c2)OCO3)nnc1-c1ccccc1OC	none
COC(=O)c1ccc(C(=O)Nc2ccc3nc(-c4ccncc4)[nH]c3c2)cc1	none (no result: FLuc inh counter, FLuc stim CS, PPC-1+TRAIL kill)
Cc1ccc2nc(NC(=O)c3cccs3)sc2c1	FLuc inh counter 73, C8 TRAIL sens 61, PPC-1+TRAIL kill 52 | PPC1 cytotox 54
Cc1ccc2nc3ccc(N4CCCC4)nn3c(=O)c2c1	none
CCOc1cc(C(=O)N/N=C/c2cn(-c3ccccc3)nc2-c2cc3ccccc3o2)cc(OCC)c1OCC	none (no result: FLuc inh counter, FLuc stim CS, PPC-1+TRAIL kill)
O=S1(=O)N=C(Nc2nc3c(s2)CCCC3)c2ccccc21	FLuc inh counter 87, C8 TRAIL sens 75, PPC-1+TRAIL kill 60 | PPC1 cytotox 60
COc1ccc(C(=O)Sc2nncc3ccccc23)cc1	none | PPC1 cytotox inactive
COC(=O)c1ccc(COc2ccc(C)cc2[N+](=O)[O-])o1	none (no result: FLuc inh counter, FLuc stim CS) | PPC1 cytotox inactive
N=c1n(CCN2CCCC2)c2ccccc2n1CC(O)c1ccc(Cl)c(Cl)c1 (configuration not stated)	none | PPC1 cytotox inactive
CC(=O)Nc1nc(COc2ccccc2)cs1	none | PPC1 cytotox inactive
Cc1ccc(C(=O)Nc2nc(=O)n(C)s2)cc1	FLuc inh counter 81, C8 TRAIL sens 53 | PPC1 cytotox inactive
CC(Oc1cccc(Cl)c1)C(=O)Nc1cc(=O)n(C)c(=O)n1C (configuration not stated)	none | PPC1 cytotox inactive
C[C@@H]1Cn2cnc(C(=O)Nc3cccc(Cl)c3)c2C(=O)N1	none (no result: FLuc inh counter, FLuc stim CS, PPC-1+TRAIL kill)
CC1CCCCN1Cc1nc2ccccc2c(=O)[nH]1 (configuration not stated)	none
CCCN1C(=O)c2ccccc2NC1c1ccc(C)cc1 (configuration not stated)	none
Clc1ccc(-c2nc3nc4ccccc4nc3n2Cc2ccco2)cc1	none | PPC1 cytotox inactive
O=C(Nc1nc2ccccc2[nH]1)c1ccc(F)cc1	FLuc inh counter 91.3, C8 TRAIL sens 82.7, PPC-1+TRAIL kill 72.5 | PPC1 cytotox 71.8
CCCn1c(SCC(=O)Nc2nnc(CC)s2)nc2c1c(=O)n(C)c(=O)n2C	none (no result: C8 TRAIL sens)
OCCOCCN1CCN(C2=Nc3ccccc3Sc3ccccc32)CC1	none
Cc1ccc(S(=O)(=O)NC2CCCC(C(=O)O)C2)cc1 (configuration not stated)	none | PPC1 cytotox inactive
CC(C)c1nc(=S)n(-c2ccccc2)[nH]1	none
C[C@H]1CN([C@@H](C)CO)C(=O)c2cc(C#CC3(O)CCCC3)cnc2O[C@H]1CN(C)C(=O)C1CC1	none (no result: FLuc inh counter, FLuc stim CS, PPC-1+TRAIL kill)
O=C(NCc1ccco1)C1CC(=O)N(c2ccc(O)cc2)C1 (configuration not stated)	none | PPC1 cytotox inactive
COCCNC(=O)C1CCCN(C(=O)COCc2ccccc2)CC1 (configuration not stated)	none (no result: FLuc inh counter, FLuc stim CS, PPC-1+TRAIL kill)
C=CCN(CC=C)S(=O)(=O)c1ccc(NC(=O)COc2ccccc2OC)cc1	none | PPC1 cytotox inactive
CS(=O)(=O)c1ccc2nc(NC(=O)c3cccs3)sc2c1	FLuc inh counter 91, C8 TRAIL sens 81, PPC-1+TRAIL kill 75 | PPC1 cytotox 76
CN1CCN(c2ccc(-c3ccc4ccccc4n3)cc2)CC1	FLuc inh counter 94, C8 TRAIL sens 90, PPC-1+TRAIL kill 82 | PPC1 cytotox 77
CCc1ccc(NC(=S)Nc2cccc3cnccc23)cc1	none | PPC1 cytotox inactive
c1csc(-c2nc3ccccc3[nH]2)c1	none
CC(O)[C@H]1CNCCN1CCc1cccc2ccccc12 (some centres not stated)	none (no result: FLuc inh counter, FLuc stim CS, PPC-1+TRAIL kill)
COc1ccc(-c2cc(=O)c3cc(O)ccc3o2)cc1	FLuc inh counter 54 | PPC1 cytotox inactive
CCOc1cccc2sc(NN)nc12	none
O=C(NCC(c1ccc(F)cc1)N1CCOCC1)c1c(F)cccc1F (configuration not stated)	none (no result: FLuc inh counter, FLuc stim CS)
COCCNC(=O)c1onc(CSc2cc(C)ccc2C)c1C(=O)O	none
Cc1ccc2nc(NC(=O)c3ccc(Cl)s3)sc2c1	none | PPC1 cytotox inactive
O=[N+]([O-])c1ccc2[nH]c(O)c(N=Nc3ccc(F)cc3)c2c1	none (no result: FLuc inh counter, FLuc stim CS, PPC-1+TRAIL kill)
COc1ccc(S(=O)(=O)Nc2ccccn2)c(C)c1C	none | PPC1 cytotox inactive
O=C(Oc1ccc(/C=N/NC(=O)c2ccccn2)cc1)c1ccc(Br)cc1	none (no result: FLuc inh counter, FLuc stim CS, PPC-1+TRAIL kill)
Cc1ccc(N2C(=O)c3ccccc3C2O)nc1 (configuration not stated)	FLuc inh counter 80, PPC-1+TRAIL kill 53 (no result: C8 TRAIL sens) | PPC1 cytotox 54
CCc1ccc(Nc2nnc(SCC(=O)NCCN3C(=O)CSC3=O)s2)cc1	FLuc inh counter 84, C8 TRAIL sens 58 | PPC1 cytotox inactive
N#CC1=C(N)Oc2n[nH]c(-c3cccs3)c2C1c1ccoc1 (configuration not stated)	none | PPC1 cytotox inactive
O=C(N/N=C/c1ccc[nH]1)c1ccncc1	none
CC(=O)Nc1ccc(NC(=O)Cn2cc3c(n2)CCCC3)cc1	none | PPC1 cytotox inactive
CC(=O)Oc1ccc(/C=C2/CCc3ccccc3C2=O)cc1	C8 TRAIL sens 76 (no result: FLuc inh counter, FLuc stim CS) | PPC1 cytotox inactive
COc1ccc(OCC(=O)N/N=C/C=C/c2ccccc2)cc1	FLuc inh counter 81, C8 TRAIL sens 54 | PPC1 cytotox inactive
O=C1c2ccccc2C(=O)C1c1ccncc1	FLuc inh counter 80, C8 TRAIL sens 57, PPC-1+TRAIL kill 59 | PPC1 cytotox 58
Nc1ccc2nc(-c3ccccc3)sc2c1	FLuc inh counter 90, C8 TRAIL sens 76, PPC-1+TRAIL kill 68 | PPC1 cytotox 68
CCCN1CCC(=O)N([C@H](CSc2ccc(Br)cc2)c2ccccc2)CC1	none (no result: FLuc inh counter, FLuc stim CS)
COc1ccc(NC(=O)CN2CCN(CC(=O)Nc3cc(OC)cc(OC)c3)CC2)cc1	none | PPC1 cytotox inactive
CCOC(=O)c1cc2sccc2n1CC(=O)Nc1ccc(OC)c(OC)c1	none | PPC1 cytotox inactive
Cc1ccc(NC(=O)CSC2=NCCN2)cc1	none
CCN1C(=O)C(=O)N(Cc2ccc(OC)c(F)c2)C1=O	none (no result: FLuc inh counter, FLuc stim CS, PPC-1+TRAIL kill)
COc1cccc(/C=C/C(=O)Nc2ccc3c(c2)OCCO3)c1OC	FLuc inh counter 93, C8 TRAIL sens 80, PPC-1+TRAIL kill 70 | PPC1 cytotox 66

Screening data as filed in PubChem BioAssay.
